# Laboratory results reported in ChEMBL document CHEMBL4024758, “Structure-Based Design and Discovery of New M2 Receptor Agonists” (J Med Chem, 2017).
# The source made the active and inactive calls. The rule behind the calls is not given here.
# Tests used:
# [1] = target: Muscarinic acetylcholine receptor M3 (Homo sapiens, UniProt P20309); assay: Displacement of [3H]N-methyl-scopolamine bromide from human recombinant muscarinic M3 receptor expressed in HEK293T cell membranes after 1 hr by liquid scintillation counting method; type: cell-based, HEK-293T
# [2] = target: T1, Muscarinic acetylcholine receptor M1 (Homo sapiens, UniProt P11229); assay: Displacement of [3H]N-methyl-scopolamine bromide from human recombinant muscarinic M1 receptor expressed in HEK293T cell membranes after 1 hr by liquid scintillation counting method; type: cell-based, HEK-293T
# T1 sequence (P11229 whole entry): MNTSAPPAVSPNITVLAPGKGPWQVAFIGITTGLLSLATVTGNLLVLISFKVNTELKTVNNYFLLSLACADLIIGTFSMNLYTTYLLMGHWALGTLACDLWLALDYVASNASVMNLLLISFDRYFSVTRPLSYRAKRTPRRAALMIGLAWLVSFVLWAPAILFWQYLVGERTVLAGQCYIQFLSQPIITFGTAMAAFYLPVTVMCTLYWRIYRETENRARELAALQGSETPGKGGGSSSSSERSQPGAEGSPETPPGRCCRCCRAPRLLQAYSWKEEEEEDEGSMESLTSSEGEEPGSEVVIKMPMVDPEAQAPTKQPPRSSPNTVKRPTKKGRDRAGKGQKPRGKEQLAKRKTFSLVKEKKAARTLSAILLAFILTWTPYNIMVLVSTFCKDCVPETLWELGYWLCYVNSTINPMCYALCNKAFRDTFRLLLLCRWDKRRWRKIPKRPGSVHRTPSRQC
# [3] = target: T2, Muscarinic acetylcholine receptor M2 (Homo sapiens, UniProt P08172); assay: Displacement of [3H]N-methyl-scopolamine bromide from human recombinant muscarinic M2 receptor expressed in HEK293T cell membranes after 1 hr by liquid scintillation counting method; set-up: species or system HEK-293T
# T2 sequence (P08172 whole entry): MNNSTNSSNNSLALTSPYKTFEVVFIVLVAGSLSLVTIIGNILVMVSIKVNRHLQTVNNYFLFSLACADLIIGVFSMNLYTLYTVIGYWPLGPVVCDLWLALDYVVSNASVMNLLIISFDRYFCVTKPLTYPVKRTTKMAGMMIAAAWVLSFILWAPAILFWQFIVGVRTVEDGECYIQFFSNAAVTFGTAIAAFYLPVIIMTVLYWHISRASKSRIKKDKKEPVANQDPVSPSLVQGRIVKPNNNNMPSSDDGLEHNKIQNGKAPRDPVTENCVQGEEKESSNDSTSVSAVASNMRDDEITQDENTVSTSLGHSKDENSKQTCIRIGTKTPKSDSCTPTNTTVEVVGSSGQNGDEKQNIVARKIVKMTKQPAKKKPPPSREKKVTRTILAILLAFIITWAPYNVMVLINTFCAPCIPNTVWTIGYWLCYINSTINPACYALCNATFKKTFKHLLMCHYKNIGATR
# [4] = target: T2, Muscarinic acetylcholine receptor M2; assay: Agonist activity at human recombinant muscarinic M2 receptor co-expressed with Galphaqi5-HA in African green monkey COS7 cells assessed as IP accumulation after 2 hrs in presence of myo-[3H]inositol by liquid scintillation counting method; type: functional
# [5] = target: T3, Muscarinic acetylcholine receptor M2 (Homo sapiens) (UniProt P08172); assay: Agonist activity at human recombinant muscarinic M2 receptor co-expressed with Galphaqi5-HA in African green monkey COS7 cells assessed as IP accumulation after 2 hrs in presence of myo-[3H]inositol by liquid scintillation counting method relative to carbachol; type: functional
# T3 sequence (whole entry): T2 sequence (P08172 whole entry)
# [6] = target: T3, Muscarinic acetylcholine receptor M2 (Homo sapiens); assay: Agonist activity at human recombinant muscarinic M2 receptor co-expressed with Galphaqi5-HA in African green monkey COS7 cells assessed as IP accumulation at 100 uM after 2 hrs in presence of myo-[3H]inositol by liquid scintillation counting method relative to carbachol; type: functional
# [7] = target: T3, Muscarinic acetylcholine receptor M2 (Homo sapiens); assay: Agonist activity at Gi/o coupled recombinant human M2 mAChR expressed in CHO-FlpIn cells assessed as IP-one accumulation after 40 mins by HTRF assay; type: cell-based
# In short: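 Stably transfected CHO-FlpIn whole cells, 20000/well, grown overnight at 37 °C with 5% CO2. Cells were washed with PBS, then held 60 min at 37 °C in HEPES stimulation buffer with 50 mM LiCl, pH 7.4. ACh or test ligand was added and incubated 40 min.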
# [8] = target: Neuronal acetylcholine receptor; alpha4/beta2 (Homo sapiens, UniProt P17787+P43681); assay: Displacement of [3H]cytisine from alpha4beta2 nAChR expressed in human recombinant SH-SY5Y cell membranes after 120 mins
# Sequence of Neuronal acetylcholine receptor; alpha4/beta2 (P17787 whole entry): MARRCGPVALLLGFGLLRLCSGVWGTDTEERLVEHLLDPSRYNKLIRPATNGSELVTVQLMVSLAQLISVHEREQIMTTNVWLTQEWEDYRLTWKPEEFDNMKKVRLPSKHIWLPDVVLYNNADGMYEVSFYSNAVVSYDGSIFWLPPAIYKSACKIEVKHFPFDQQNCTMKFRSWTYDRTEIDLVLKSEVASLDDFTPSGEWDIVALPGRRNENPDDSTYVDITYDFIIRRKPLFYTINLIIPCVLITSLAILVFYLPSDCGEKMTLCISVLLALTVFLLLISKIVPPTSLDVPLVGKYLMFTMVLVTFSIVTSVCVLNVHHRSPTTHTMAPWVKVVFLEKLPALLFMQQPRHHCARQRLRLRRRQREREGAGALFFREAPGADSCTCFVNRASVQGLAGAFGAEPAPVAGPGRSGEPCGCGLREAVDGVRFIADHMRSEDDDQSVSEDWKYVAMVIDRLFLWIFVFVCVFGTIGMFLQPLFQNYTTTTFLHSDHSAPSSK
# Sequence of Neuronal acetylcholine receptor; alpha4/beta2 (P43681 whole entry): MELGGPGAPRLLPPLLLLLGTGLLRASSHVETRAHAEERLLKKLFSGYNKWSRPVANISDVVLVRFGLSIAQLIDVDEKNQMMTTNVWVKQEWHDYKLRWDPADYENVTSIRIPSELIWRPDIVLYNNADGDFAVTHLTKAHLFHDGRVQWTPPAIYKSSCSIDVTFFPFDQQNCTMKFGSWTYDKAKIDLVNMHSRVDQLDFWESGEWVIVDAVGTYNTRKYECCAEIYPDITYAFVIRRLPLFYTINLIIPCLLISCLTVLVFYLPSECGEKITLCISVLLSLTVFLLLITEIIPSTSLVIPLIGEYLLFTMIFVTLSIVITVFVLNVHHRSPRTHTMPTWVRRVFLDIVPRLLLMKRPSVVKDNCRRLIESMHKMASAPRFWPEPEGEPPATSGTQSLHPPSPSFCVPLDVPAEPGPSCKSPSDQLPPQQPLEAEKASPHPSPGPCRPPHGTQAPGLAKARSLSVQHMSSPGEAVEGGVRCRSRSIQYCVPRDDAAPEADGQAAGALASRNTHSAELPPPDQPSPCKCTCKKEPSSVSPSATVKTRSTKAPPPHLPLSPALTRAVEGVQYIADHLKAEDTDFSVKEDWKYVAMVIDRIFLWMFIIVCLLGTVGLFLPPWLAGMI
# Sequence of Muscarinic acetylcholine receptor M3 (P20309 whole entry): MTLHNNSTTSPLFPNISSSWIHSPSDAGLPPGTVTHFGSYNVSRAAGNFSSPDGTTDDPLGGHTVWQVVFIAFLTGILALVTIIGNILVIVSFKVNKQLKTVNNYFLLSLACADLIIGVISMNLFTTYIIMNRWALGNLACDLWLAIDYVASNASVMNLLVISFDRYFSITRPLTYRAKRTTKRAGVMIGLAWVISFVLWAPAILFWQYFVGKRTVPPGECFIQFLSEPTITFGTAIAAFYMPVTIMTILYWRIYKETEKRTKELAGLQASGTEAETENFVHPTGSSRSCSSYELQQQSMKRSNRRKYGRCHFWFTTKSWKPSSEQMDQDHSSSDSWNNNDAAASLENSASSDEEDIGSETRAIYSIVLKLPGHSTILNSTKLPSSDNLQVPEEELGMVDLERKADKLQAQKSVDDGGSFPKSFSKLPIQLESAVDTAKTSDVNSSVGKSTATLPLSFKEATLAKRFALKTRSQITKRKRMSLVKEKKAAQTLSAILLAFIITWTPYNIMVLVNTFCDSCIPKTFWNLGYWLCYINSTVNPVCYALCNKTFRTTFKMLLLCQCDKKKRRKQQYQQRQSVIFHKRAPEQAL
SMILES,Ki [1] [µM],Ki [2] [µM],Ki [3] [µM],EC50 [4] [µM],Emax [5] [%],Emax [6] [%],Activity [7],Ki [8] [µM]
C[N+](C)(C)C1CCc2cccc(O)c2C1 (centres undefined),16,2.9,4.2,–,–,–,–,–
C[N+](C)(C)C1CCc2ccc3ccoc3c2C1 (centres undefined),0.69,0.38,0.79,2.3,-8.3,–,–,–
COc1cccc2c1CCC(C[N+](C)(C)C)C2 (centres undefined),25,17,14,–,–,–,–,–
COc1cccc2c1CCC([N+](C)(C)C)C2 (centres undefined),4,2.5,4.4,–,–,–,–,–
COc1cccc2c1CC([N+](C)(C)C)CC2 (centres undefined),2,1,0.93,–,–,–,–,–
CCOc1cccc(CC[N+](C)(C)C)c1,43,42,27,–,–,40,–,–
COc1ccc(F)c(CC[N+](C)(C)C)c1,14,7.1,0.98,23,44,–,–,–
COc1cccc2c1CC(C[N+](C)(C)C)CC2 (centres undefined),3.9,1.8,1.3,–,–,–,–,–
C[N+](C)(C)CCc1cccc(Cl)c1,5.8,4.5,4.8,–,–,< 10,–,–
C[N+](C)(C)CCc1ccc2ccoc2c1,0.041,0.023,0.14,0.22,-14,–,–,–
COc1cccc2c1CC(N(C)C)CC2 (centres undefined),0.83,2,1.2,–,–,–,–,–
C[N+](C)(C)CCc1cccc(OC(F)(F)F)c1,11,7.8,9.2,–,–,< 10,–,–
CN(C)C1CCc2cccc(O)c2C1 (centres undefined),28,> 50,> 50,–,–,–,–,–
c1csc(COC2CCNC2)n1 (centres undefined),4.1,4.2,6,9.9,74,–,–,–
COc1ccccc1CC[N+](C)(C)C,4.7,4.9,5.7,9.1,21,–,–,–
CC(=O)OCC[N+](C)(C)C,–,–,–,–,–,–,inactive,–
COc1cccc(C(O)C[N+](C)(C)C)c1 (centres undefined),12,13,29,–,–,< 10,–,–

SMILES,Ki [1] [µM],Ki [2] [µM],Ki [3] [µM],EC50 [4] [µM],Emax [5] [%],Emax [6] [%],Activity [7],Ki [8] [µM]
C[N+]1(C)CCC(OCc2nccs2)C1 (centres undefined),12,6.1,10,10,28,–,–,–
CN1CCCC(OCc2cccnc2)C1 (centres undefined),42,20,46,50,33,–,–,–
C[N+](C)(C)CC#CCOC1=NOCC1,0.55,0.35,0.0049,0.00028,125,–,–,–
c1cncc(COCC2CCNC2)c1 (centres undefined),36,18,11,29,74,–,–,0.2
COc1cccc(/C=C/C[N+](C)(C)C)c1,21,16,22,–,–,–,–,–
CNCCc1cccc(OC)c1,0.78,0.74,1,8.2,-12,–,–,–
C[N+](C)(C)CCc1cccc(O)c1,13,20,14,10,44,–,–,–
CN1CCC(COCc2cccnc2)C1 (centres undefined),75,38,39,> 100,–,38,–,–
COc1ccccc1C[N+](C)(C)C,> 50,26,> 50,18,51,–,–,–
C[N+](C)(C)CCCc1ccc2ccoc2c1,0.14,0.063,0.23,0.027,12,–,–,–
COc1cccc2c1C[N+](C)(C)CC2,5.8,17,6.3,–,–,–,–,–
COc1cccc(C#CC[N+](C)(C)C)c1,20,20,50,–,–,–,–,–
COc1cccc2c1CC[N+](C)(C)C2,24,14,26,–,–,–,–,–
COc1cccc(C(=O)C[N+](C)(C)C)c1,0.21,0.17,2.4,–,–,< 10,–,–
c1cncc(COC2CCCNC2)c1 (centres undefined),10,10,17,13,60,–,–,0.0016
COc1cccc(C2CC2C[N+](C)(C)C)c1 (centres undefined),8.7,7.3,15,–,–,–,–,–
